Experimental data pooled from the literature.
Protocols differ between the studies behind these lines.
SULT1E1: Sulfotransferase 1E1 (SULT1E1, Homo sapiens, UniProt P49888)
Stromelysin-2: Stromelysin-2 (Homo sapiens, UniProt P09238)
SGK2: Serine/threonine-protein kinase Sgk2 (SGK2, Homo sapiens, UniProt Q9HBY8)
PRKAA2: 5'-AMP-activated protein kinase catalytic subunit alpha-2 (PRKAA2, Homo sapiens, UniProt P54646)
PSMB6: Proteasome subunit beta type-6 (PSMB6, Homo sapiens, UniProt P28072)

N=C(N)c1ccc2cc(OC(=O)c3ccc(N=C(N)N)cc3)ccc2c1
inhibition (Dipeptidyl peptidase 4 (DPP4, Homo sapiens, UniProt P27487); enzyme activity, inhibitor; 10 µM): 18%

Oc1cc(Br)cc(Br)c1Oc1ccc(Br)cc1Br
Km (SULT1E1; enzyme activity, substrate): 63.2 µM

CCOC(=O)c1ccc(OC(=O)CCCCCNC(=N)N)cc1
inhibition (Stromelysin-2; enzyme activity, inhibitor; 10 µM): 12%

O=C(Nc1cccnn1)N1CCN([C@@H]2CCOc3cc(C(F)(F)F)ccc32)CC1
inhibition (C-X-C chemokine receptor type 4 (CXCR4, Homo sapiens, UniProt P61073); cell-free assay; 20 µM): -21%

C#Cc1n[nH]c2c(-c3cn([C@@H](C)c4ccccn4)c(=O)[nH]c3=O)cc(F)cc12
inhibition (Cyclin-dependent kinase 9, with cyclin T1 (CDK9, Homo sapiens, UniProt P50750); enzyme activity, inhibitor; 0.1 µM): 8.9%

N#C[C@@H]1CC(F)(F)CN1C(=O)CNC(=O)c1ccnc2ccccc12
inhibition (Prolyl endopeptidase FAP (FAP, Homo sapiens, UniProt Q12884); enzyme activity, inhibitor; 0.1 µM): 100%

CCN(CC)CCCC[C@H](NC(=O)[C@H](CC(C)C)NC(=O)[C@H](C)NC(=O)[C@H](Cc1ccccc1)NC(=O)c1ccc(C(C)(C)C)cc1)C(=O)N[C@@H](CO)C(=O)OC
ΔTm (SP140 (Homo sapiens, UniProt Q13342); thermal stability, DSF; 25 µM): 0.07 °C

Cn1cc(-c2cccc(N3CCc4c(sc5c4CC(C)(C)C5)C3=O)c2CO)cc(Nc2ccncn2)c1=O
inhibition (SGK2; enzyme activity, inhibitor; 1 µM): 3%

COc1cc(Br)cc(Br)c1Oc1cc(Br)cc(Br)c1O
Km (SULT1E1; enzyme activity, substrate): 1.09 µM

Nc1ncc(-c2nc(N3CCOCC3)nc(N3CCOCC3)n2)c(C(F)F)n1
remaining binding (SGK2; binding, competition with immobilised ligand; 10 µM): 84%

CN(C)C(=O)COC(=O)Cc1ccc(OC(=O)c2ccc(NC(=N)N)cc2)cc1
inhibition (Stromelysin-2; enzyme activity, inhibitor; 10 µM): 29%

Cn1cc(-c2cc(F)cc(N3CCn4c(cc5c4CCCC5)C3=O)c2CO)cc(Nc2ccc(N3CCN(C4COC4)CC3)cn2)c1=O
inhibition (PRKAA2; enzyme activity, inhibitor; 0.1 µM): 14%

Cc1cc(-c2nsc(=O)o2)c(S(C)(=O)=O)s1
kinact/KI (PSMB6; enzyme activity, inhibitor): 1.4 M⁻¹ s⁻¹

COc1ncccc1-c1cnn2ccc(N3CCN(C(=O)OC(C)C)CC3)nc12
remaining binding (Ankyrin repeat and protein kinase domain-containing protein 1 (ANKK1, Homo sapiens, UniProt Q8NFD2); binding, competition with immobilised ligand; 1 µM): 13%

COc1ccc(S(=O)(=O)N(CC(=O)NO)CC(C)C)cc1
inhibition (Stromelysin-2; enzyme activity, inhibitor; 0.1 µM): 25%

CSc1sc(C)cc1-c1nsc(=O)o1
kinact/KI (PSMB6; enzyme activity, inhibitor): 0.03 M⁻¹ s⁻¹

Cc1nn(C)cc1-c1nc2c(N3CCN(Cc4ccc(Cl)cc4)CC3)c(Cl)cnc2[nH]1
remaining binding (PRKAA2; binding, competition with immobilised ligand; 1 µM): 0.9%

C#Cc1n[nH]c2c(-c3cn([C@@H](C)c4ccccc4)c(=O)[nH]c3=O)cc(F)cc12
inhibition (Cyclin-dependent kinase 1, with cyclin B (CDK1, Homo sapiens, UniProt P06493); enzyme activity, inhibitor; 0.1 µM): 5.9%
